Values after ≈ are worked out from the molar mass of the structure shown. Active and inactive are the calls of the source. No cut-off for these calls is given here.
Experiments:
Staphylococcus aureus [1] = experiment: Antibacterial activity against Staphylococcus aureus ATCC 6538 after 24 to 48 hrs by twofold serial dilution method; type: functional
How it was run: (§1)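 Broth microdilution in Müller–Hinton broth. DMSO stocks at 800 were diluted twofold from 400 down to 6.25. Wells received 10^6 CFU/mL bacterial suspension and were incubated at 36 °C for 24–48 h, with controls. MIC was read per well. Duplicate assays; run only for compounds giving inhibition zones ≥14 mm.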

Bacillus subtilis [2] = experiment: Antibacterial activity against Bacillus subtilis NRRL B-14819 after 24 to 48 hrs by twofold serial dilution method; type: functional; how it was run: as §1
Micrococcus luteus [3] = experiment: Antibacterial activity against Micrococcus luteus ATCC 21881 after 24 to 48 hrs by twofold serial dilution method; type: functional; how it was run: as §1
Escherichia coli [4] = experiment: Antibacterial activity against Escherichia coli ATCC 25922 after 24 to 48 hrs by twofold serial dilution method; type: functional; how it was run: as §1
Pseudomonas aeruginosa [5] = experiment: Antibacterial activity against Pseudomonas aeruginosa ATCC 27853 after 24 to 48 hrs by twofold serial dilution method; type: functional; how it was run: as §1
Klebsiella pneumoniae [6] = experiment: Antibacterial activity against Klebsiella pneumoniae isolate after 24 to 48 hrs by twofold serial dilution method; type: functional; how it was run: as §1
Candida tropicalis = experiment: Antifungal activity against Candida tropicalis isolate after 72 hrs by twofold serial dilution method; type: functional, organism-based
Pichia kudriavzevii = experiment: Antifungal activity against Candida krusei isolate after 72 hrs by twofold serial dilution method; type: functional, organism-based
Aspergillus niger = experiment: Antifungal activity against Aspergillus niger isolate after 72 hrs by twofold serial dilution method; type: functional, organism-based
Trichophyton rubrum = experiment: Antifungal activity against Trichophyton rubrum isolate after 72 hrs by twofold serial dilution method; type: functional, organism-based
Staphylococcus aureus [7] = experiment: Antibacterial activity against Staphylococcus aureus ATCC 6538 at 1 mg/mL after 24 hrs by agar diffusion method; type: functional; conditions: ATCC 6538, 24 h, read-out: Diameter of inhibition zone
How it was run: (§2)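 Agar disc diffusion: 5 mm sterile paper discs soaked in 1 mg/mL test solution in DMSO were placed on agar seeded with the organism, in triplicate, with a DMSO-only control. Bacterial plates were incubated at 37 °C for 24 h and fungal plates for 7 days. Read-out was the average inhibition-zone diameter in mm. Fungi were clinical isolates.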

Bacillus subtilis [8] = experiment: Antibacterial activity against Bacillus subtilis NRRL B-14819 at 1 mg/mL after 24 hrs by agar diffusion method; type: functional; conditions: read-out: Diameter of inhibition zone; how it was run: as §2
Micrococcus luteus [9] = experiment: Antibacterial activity against Micrococcus luteus ATCC 21881 at 1 mg/mL after 24 hrs by agar diffusion method; type: functional; conditions: ATCC 21881, 24 h, read-out: Diameter of inhibition zone; how it was run: as §2
Escherichia coli [10] = experiment: Antibacterial activity against Escherichia coli ATCC 25922 at 1 mg/mL after 24 hrs by agar diffusion method; type: functional; conditions: ATCC 25922, 24 h, read-out: Diameter of inhibition zone; how it was run: as §2
Pseudomonas aeruginosa [11] = experiment: Antibacterial activity against Pseudomonas aeruginosa ATCC 27853 at 1 mg/mL after 24 hrs by agar diffusion method; type: functional; conditions: ATCC 27853, 24 h, read-out: Diameter of inhibition zone; how it was run: as §2
Klebsiella pneumoniae [12] = experiment: Antibacterial activity against Klebsiella pneumoniae isolate at 1 mg/mL after 24 hrs by agar diffusion method; type: functional; conditions: read-out: Diameter of inhibition zone; how it was run: as §2
Candida albicans = experiment: Antifungal activity against Candida albicans isolate at 1 mg/mL after 7 days by twofold serial dilution method; type: functional; conditions: 168 h, read-out: Diameter of inhibition zone
Aspergillus fumigatus = experiment: Antifungal activity against Aspergillus fumigatus isolate at 1 mg/mL after 7 days by agar diffusion method; type: functional; conditions: 168 h, read-out: Diameter of inhibition zone; how it was run: as §2
Mus musculus [13] = experiment: Anticonvulsant activity in Wister albino mouse assessed as protection against subcutaneous metrazole-induced seizures at 100 mg/kg, ip administered 30 mins before metrazole challenge measured after 30 mins; type: functional; conditions: route intraperitoneal
How it was run: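 Wistar albino mice, either sex, 25–30 g, 3 months old, in groups of six. Compounds in DMSO were given ip at 30, 100 or 300 mg/kg; vehicle-only controls. After 30 min, metrazole 100 mg/kg in DMSO was injected sc at the posterior midline. Protection meant absence of any clonic spasm lasting ≥5 s; scored as protected/tested.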

Mus musculus [14] = experiment: Anticonvulsant activity in Wister albino mouse assessed as protection against maximal electroshock-induced seizures at 100 mg/kg, ip administered 30 mins before metrazole challenge measured after 30 mins; type: functional; conditions: route intraperitoneal

Row | SMILES | MIC (Staphylococcus aureus [1]) [µg/mL] | MIC (Bacillus subtilis [2]) [µg/mL] | MIC (Micrococcus luteus [3]) [µg/mL] | MIC (Escherichia coli [4]) [µg/mL] | MIC (Pseudomonas aeruginosa [5]) [µg/mL] | MIC (Klebsiella pneumoniae [6]) [µg/mL] | Activity (Candida tropicalis) | Activity (Pichia kudriavzevii) | Activity (Aspergillus niger) | Activity (Trichophyton rubrum) | zone of inhibition at 1000 µg/mL (Staphylococcus aureus [7]) [mm] | zone of inhibition at 1000 µg/mL (Bacillus subtilis [8]) [mm] | zone of inhibition at 1000 µg/mL (Micrococcus luteus [9]) [mm] | zone of inhibition at 1000 µg/mL (Escherichia coli [10]) [mm] | zone of inhibition at 1000 µg/mL (Pseudomonas aeruginosa [11]) [mm] | zone of inhibition at 1000 µg/mL (Klebsiella pneumoniae [12]) [mm] | zone of inhibition at 1000 µg/mL (Candida albicans) [mm] | zone of inhibition at 1000 µg/mL (Aspergillus fumigatus) [mm] | Activity (Mus musculus [13]) [%] | Activity (Mus musculus [14]) [%]
1 | CC1(C)S[C@@H]2[C@H](NC(=O)[C@H](N)c3ccccc3)C(=O)N2[C@H]1C(=O)O.O.O.O [AMPICILLIN TRIHYDRATE] | 6.25 | 12.5 | 12.5 | 6.25 | 12.5 | 12.5 |  |  |  |  |  |  |  |  |  |  |  |  |  | 
2 | OC(Cn1nnc(-c2ccccc2)n1)c1ccc(Cl)cc1 (configuration not stated) |  |  |  |  |  |  |  |  |  |  |  |  |  |  |  |  |  |  | 0 | 0
3 | O=C(COC(Cn1nnnc1Cc1ccccc1)c1ccc(Cl)cc1)NNC(=S)Nc1ccccc1 (configuration not stated) | 100 (≈ 192 µM) | ≥ 200 | 100 (≈ 192 µM) | 100 (≈ 192 µM) | ≥ 200 | ≥ 200 | inactive | inactive | inactive | inactive | ≥ 14 | ≥ 14 | ≥ 14 | ≥ 14 | ≥ 14 | ≥ 14 | ≥ 14 | ≥ 14 |  | 
4 | O=C(O)COC(Cn1nnc(-c2ccccc2)n1)c1ccc(Cl)cc1 (configuration not stated) | 100 (≈ 279 µM) | 100 (≈ 279 µM) | ≥ 200 | ≥ 200 | ≥ 200 | ≥ 200 | inactive | inactive | inactive | inactive | ≥ 14 | ≥ 14 | ≥ 14 | ≥ 14 | ≥ 14 | ≥ 14 | ≥ 14 | ≥ 14 |  | 
5 | O=C(COC(Cn1nnnc1Cc1ccccc1)c1ccc(Cl)cc1)NNC(=S)Nc1ccc(Cl)cc1 (configuration not stated) | 100 (≈ 180 µM) | ≥ 200 | ≥ 200 | ≥ 200 | ≥ 200 | ≥ 200 | inactive | inactive | inactive | inactive | ≥ 14 | ≥ 14 | ≥ 14 | ≥ 14 | ≥ 14 | ≥ 14 | ≥ 14 | ≥ 14 |  | 
6 | NNC(=O)COC(Cn1nnc(-c2ccccc2)n1)c1ccc(Cl)cc1 (configuration not stated) | 100 (≈ 268 µM) | ≥ 200 | ≥ 200 | ≥ 200 | ≥ 200 | ≥ 200 | inactive | inactive | inactive | inactive |  |  |  |  |  |  |  |  |  | 

Further compounds by falling MIC (Staphylococcus aureus [1]), results first:

Row | MIC (Staphylococcus aureus [1]) [µg/mL] | MIC (Bacillus subtilis [2]) [µg/mL] | MIC (Micrococcus luteus [3]) [µg/mL] | MIC (Escherichia coli [4]) [µg/mL] | MIC (Pseudomonas aeruginosa [5]) [µg/mL] | MIC (Klebsiella pneumoniae [6]) [µg/mL] | SMILES | Activity (Candida tropicalis) | Activity (Pichia kudriavzevii) | Activity (Aspergillus niger) | Activity (Trichophyton rubrum) | zone of inhibition at 1000 µg/mL (Staphylococcus aureus [7]) [mm] | zone of inhibition at 1000 µg/mL (Bacillus subtilis [8]) [mm] | zone of inhibition at 1000 µg/mL (Micrococcus luteus [9]) [mm] | zone of inhibition at 1000 µg/mL (Escherichia coli [10]) [mm] | zone of inhibition at 1000 µg/mL (Pseudomonas aeruginosa [11]) [mm] | zone of inhibition at 1000 µg/mL (Klebsiella pneumoniae [12]) [mm] | zone of inhibition at 1000 µg/mL (Candida albicans) [mm] | zone of inhibition at 1000 µg/mL (Aspergillus fumigatus) [mm] | Activity (Mus musculus [13]) [%] | Activity (Mus musculus [14]) [%]
7 | 100 (≈ 354 µM) | ≥ 200 | ≥ 200 | 100 (≈ 354 µM) | ≥ 200 | ≥ 200 | Clc1ccc(/C=C/n2nnc(-c3ccccc3)n2)cc1 | inactive | inactive | inactive | inactive | ≥ 14 | ≥ 14 | ≥ 14 | ≥ 14 | ≥ 14 | ≥ 14 | ≥ 14 | ≥ 14 |  | 
8 | 100 (≈ 259 µM) | ≥ 200 | ≥ 200 | ≥ 200 | ≥ 200 | ≥ 200 | CCOC(=O)COC(Cn1nnc(-c2ccccc2)n1)c1ccc(Cl)cc1 (configuration not stated) | inactive | inactive | inactive | inactive | ≥ 14 | ≥ 14 | ≥ 14 | ≥ 14 | ≥ 14 | ≥ 14 | ≥ 14 | ≥ 14 |  | 
9 | 50 (≈ 101 µM) | 50 (≈ 101 µM) | 100 (≈ 202 µM) | 100 (≈ 202 µM) | ≥ 200 | ≥ 200 | O=C(COC(Cn1nnc(-c2ccccc2)n1)c1ccc(Cl)cc1)N/N=C/c1ccc(Cl)cc1 (configuration not stated) | inactive | inactive | inactive | inactive | ≥ 14 | ≥ 14 | ≥ 14 | ≥ 14 | ≥ 14 | ≥ 14 | ≥ 14 | ≥ 14 |  | 
10 | 25 (≈ 47.7 µM) | 50 (≈ 95.3 µM) | 100 (≈ 191 µM) | 100 (≈ 191 µM) | ≥ 200 | 100 (≈ 191 µM) | Sc1nnc(COC(Cn2nnc(-c3ccccc3)n2)c2ccc(Cl)cc2)n1-c1ccc(Cl)cc1 (configuration not stated) | inactive | inactive | inactive | inactive | ≥ 14 | ≥ 14 | ≥ 14 | ≥ 14 | ≥ 14 | ≥ 14 | ≥ 14 | ≥ 14 |  | 
11 | 12.5 (≈ 25.5 µM) | 50 (≈ 102 µM) | 50 (≈ 102 µM) | 50 (≈ 102 µM) | 100 (≈ 204 µM) | 50 (≈ 102 µM) | Sc1nnc(COC(Cn2nnc(-c3ccccc3)n2)c2ccc(Cl)cc2)n1-c1ccccc1 (configuration not stated) | inactive | inactive | inactive | inactive | ≥ 14 | ≥ 14 | ≥ 14 | ≥ 14 | ≥ 14 | ≥ 14 | ≥ 14 | ≥ 14 | 33 | 33
12 | 12.5 (≈ 28.6 µM) | 25 (≈ 57.2 µM) | 50 (≈ 114 µM) | 50 (≈ 114 µM) | 100 (≈ 229 µM) | 100 (≈ 229 µM) | Cc1cc(C)n(C(=O)COC(Cn2nnc(-c3ccccc3)n2)c2ccc(Cl)cc2)n1 (configuration not stated) | inactive | inactive | inactive | inactive | ≥ 14 | ≥ 14 | ≥ 14 | ≥ 14 | ≥ 14 | ≥ 14 | ≥ 14 | ≥ 14 | 0 | 0
13 | 12.5 (≈ 26.4 µM) | 50 (≈ 106 µM) | 100 (≈ 211 µM) | 25 (≈ 52.8 µM) | 100 (≈ 211 µM) | 100 (≈ 211 µM) | Clc1ccc(C(Cn2nnc(-c3ccccc3)n2)OCc2nnc(Nc3ccccc3)o2)cc1 (configuration not stated) | inactive | inactive | inactive | inactive | ≥ 14 | ≥ 14 | ≥ 14 | ≥ 14 | ≥ 14 | ≥ 14 | ≥ 14 | ≥ 14 |  | 
14 | 6.25 (≈ 15.1 µM) | 25 (≈ 60.3 µM) | 50 (≈ 121 µM) | 25 (≈ 60.3 µM) | 50 (≈ 121 µM) | 100 (≈ 241 µM) | Sc1nnc(COC(Cn2nnc(-c3ccccc3)n2)c2ccc(Cl)cc2)o1 (configuration not stated) | inactive | inactive | inactive | inactive | ≥ 14 | ≥ 14 | ≥ 14 | ≥ 14 | ≥ 14 | ≥ 14 | ≥ 14 | ≥ 14 | 33 | 0

— ChEMBL document CHEMBL1152796, “Azole antimicrobial pharmacophore-based tetrazoles: synthesis and biological evaluation as potential antimicrobial and anticonvulsant agents” (Bioorg Med Chem, 2009)
